How the values were obtained:
[1] = target: T1, Neprilysin (Mus musculus) (UniProt Q61391); assay: In vivo percent inhibition activity against kidney Neutral endopeptidase 2 hr after oral administration of a dose of 2.6 x 10e-5 mol/kg; assay type: functional, organism-based
T1 sequence (whole entry): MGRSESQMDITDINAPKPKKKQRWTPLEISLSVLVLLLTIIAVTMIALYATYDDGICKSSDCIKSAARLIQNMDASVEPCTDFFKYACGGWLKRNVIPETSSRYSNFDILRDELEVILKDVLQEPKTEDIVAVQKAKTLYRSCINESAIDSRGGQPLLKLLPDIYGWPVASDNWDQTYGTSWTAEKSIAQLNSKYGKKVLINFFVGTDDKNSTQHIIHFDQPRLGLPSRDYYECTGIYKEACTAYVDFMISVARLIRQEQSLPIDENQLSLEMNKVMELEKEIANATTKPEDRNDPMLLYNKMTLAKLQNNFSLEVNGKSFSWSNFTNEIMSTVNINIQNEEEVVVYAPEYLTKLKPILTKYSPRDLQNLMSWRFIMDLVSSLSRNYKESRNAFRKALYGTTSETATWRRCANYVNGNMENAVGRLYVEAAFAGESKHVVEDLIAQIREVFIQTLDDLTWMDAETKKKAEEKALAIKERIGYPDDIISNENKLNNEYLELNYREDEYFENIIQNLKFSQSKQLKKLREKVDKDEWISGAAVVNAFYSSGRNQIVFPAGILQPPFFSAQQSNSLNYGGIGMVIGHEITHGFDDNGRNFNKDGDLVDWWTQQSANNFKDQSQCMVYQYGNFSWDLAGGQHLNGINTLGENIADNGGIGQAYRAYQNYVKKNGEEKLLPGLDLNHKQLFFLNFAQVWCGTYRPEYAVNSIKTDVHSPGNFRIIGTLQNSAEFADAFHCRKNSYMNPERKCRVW
Summary of the method: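 Mice given a single oral dose in 10% ethanol/10% cremophor/80% water; kidneys taken 2 h later and homogenized at 4 °C in 50 mM Tris-HCl pH 7.4. Membrane fraction (100000g) preincubated 5 min at 25 °C with bestatin and captopril, then incubated 10 min with [3H]-D-Ala2-Leu-enkephalin (2 × 10^-8 M). [3H]Tyr-D-Ala-Gly counted; blanks contained 10^-5 M retrothiorphan.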

[2] = target: T2, Neprilysin (Oryctolagus cuniculus, UniProt P08049); assay: In vitro inhibition of neutral endopeptidase
T2 sequence (P08049 whole entry): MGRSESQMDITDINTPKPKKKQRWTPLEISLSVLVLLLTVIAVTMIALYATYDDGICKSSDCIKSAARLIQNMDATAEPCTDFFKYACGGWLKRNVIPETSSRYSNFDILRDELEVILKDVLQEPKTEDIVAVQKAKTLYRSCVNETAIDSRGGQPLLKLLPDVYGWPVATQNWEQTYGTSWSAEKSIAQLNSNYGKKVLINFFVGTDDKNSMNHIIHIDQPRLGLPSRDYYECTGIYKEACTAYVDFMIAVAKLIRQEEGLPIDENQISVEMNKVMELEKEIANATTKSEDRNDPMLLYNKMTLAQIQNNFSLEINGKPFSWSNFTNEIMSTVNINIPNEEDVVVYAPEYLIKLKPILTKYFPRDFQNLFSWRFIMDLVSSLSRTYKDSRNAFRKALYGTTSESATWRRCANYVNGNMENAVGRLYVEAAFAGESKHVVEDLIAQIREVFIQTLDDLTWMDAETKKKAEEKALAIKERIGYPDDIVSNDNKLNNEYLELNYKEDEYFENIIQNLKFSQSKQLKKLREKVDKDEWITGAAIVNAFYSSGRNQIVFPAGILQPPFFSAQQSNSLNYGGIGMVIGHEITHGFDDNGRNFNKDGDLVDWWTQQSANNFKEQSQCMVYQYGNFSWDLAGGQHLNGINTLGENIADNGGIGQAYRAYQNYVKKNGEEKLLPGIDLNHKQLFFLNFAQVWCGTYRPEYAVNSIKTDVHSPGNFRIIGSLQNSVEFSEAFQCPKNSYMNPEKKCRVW
Summary of the method: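 NEP purified from rabbit kidney, 1 pmol/100 µL final, preincubated 15 min at 25 °C with increasing inhibitor concentrations in 50 mM Tris-HCl pH 7.4. Substrate [3H]-D-Ala2-Leu-enkephalin at 20 nM final, 30 min; stopped with 0.5 M HCl. [3H]Tyr-D-Ala-Gly separated on polystyrene beads and counted by scintillation. IC50 is the mean ± SEM of three independent experiments run in triplicate.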

SMILES	inhibition [1] [%]	IC50 [2] [nM]
O=C(NCC(=O)N1[C@@H](c2ccccc2)CC[C@H]1C(=O)O)[C@@H](S)Cc1ccccc1	75	1.6
Cc1ccc([C@H]2CC[C@@H](C(=O)O)N2C(=O)CNC(=O)[C@@H](S)Cc2ccccc2)cc1	34	12.5
Cc1ccccc1C1CC[C@@H](C(=O)O)N1C(=O)CNC(=O)[C@@H](S)Cc1ccc(O)cc1 (single isomer, unassigned)	–	2.7
O=C(NCC(=O)N1[C@@H](c2cccc(O)c2)CC[C@H]1C(=O)O)[C@@H](S)Cc1ccc(O)cc1	72	1.6
O=C(NCC(=O)N1[C@@H](c2ccccc2O)CC[C@H]1C(=O)O)[C@@H](S)Cc1ccc(O)cc1	69	3.5
Cc1ccc([C@H]2CC[C@@H](C(=O)O)N2C(=O)CNC(=O)[C@@H](S)Cc2ccc(O)cc2)cc1	3	5.5
Cc1ccccc1[C@H]1CC[C@@H](C(=O)O)N1C(=O)CNC(=O)[C@@H](S)Cc1ccccc1	37	5.3
